LYPLA2 inh: LYPLA2 inhibitors, primary screen, counter-screen for PME1 inhibitor project, biochemical, fluorescence polarization, FP-Rh probe ABPP; recombinant LYPLA2; inhibition, % at 5.9 µM; 320,000 tested, 0.38% active;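 active = inhibition above the screen-wide mean plus 3 SD, limit set per campaign, cut at about 26% in these data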
proCasp7 act: procaspase-7 activators, primary screen, counter-screen for procaspase-3 activator project, biochemical, absorbance, HTS, human; 330,000 tested, 0.093% active; activation, % at 8.5 µM; recombinant procaspase-7, Ac-DEVD-pNA absorbance 405 nm; D23A/D198A/D206A triple mutant, cannot self-cleave; scale: DMSO 0, 5 µM enzyme 100; Caspase-7 (Homo sapiens), P55210;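 active = percent activation above the screen-wide mean plus 3 SD, cut at about 25% in these data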
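Assay system: Uncleavable procaspase-7 mutant enzyme | Input: 2 µM procaspase-7 mutant as dispensed | Timing: 1 h compound preincubation, 2 h substrate cleavage, 25 °C | Repeats: One well per compound | Control set: DMSO wells as 0%, DMSO with 5 µM added PC-7 as 100% | Technique: Epi-absorbance of released pNA at 405 nm, two timepoints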
PREPL inh: PREPL enzyme inhibitors, primary screen, biochemical, fluorescence polarization; Prolyl endopeptidase-like (Homo sapiens), Q4J6C6; recombinant PREPL, fluorescence polarization activity-based probe; inhibition, % at 5.96 µM; 320,000 tested, 0.68% active; AID 2751, 2010; in the data active = inhibition above about 43%
Target sequence (Q4J6C6 whole entry, looked up): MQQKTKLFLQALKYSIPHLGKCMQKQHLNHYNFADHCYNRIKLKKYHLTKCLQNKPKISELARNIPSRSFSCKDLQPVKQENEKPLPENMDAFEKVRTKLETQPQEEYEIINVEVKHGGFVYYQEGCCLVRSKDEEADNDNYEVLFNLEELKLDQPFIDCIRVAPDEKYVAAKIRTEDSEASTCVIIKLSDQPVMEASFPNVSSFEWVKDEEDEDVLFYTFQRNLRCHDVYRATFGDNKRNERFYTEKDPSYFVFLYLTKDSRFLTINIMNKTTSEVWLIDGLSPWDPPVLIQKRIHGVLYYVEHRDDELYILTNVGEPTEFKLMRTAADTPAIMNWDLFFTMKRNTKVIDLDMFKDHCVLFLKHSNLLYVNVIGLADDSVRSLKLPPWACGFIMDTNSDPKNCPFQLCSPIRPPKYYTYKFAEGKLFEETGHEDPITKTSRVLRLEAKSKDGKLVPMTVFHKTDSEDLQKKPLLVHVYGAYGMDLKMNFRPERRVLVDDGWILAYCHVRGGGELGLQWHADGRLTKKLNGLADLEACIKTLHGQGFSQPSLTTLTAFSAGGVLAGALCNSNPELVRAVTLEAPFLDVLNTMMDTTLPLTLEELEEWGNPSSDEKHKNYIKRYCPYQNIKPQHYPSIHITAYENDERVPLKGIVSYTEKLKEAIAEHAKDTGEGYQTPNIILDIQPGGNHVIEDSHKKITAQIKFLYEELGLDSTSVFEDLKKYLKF
LYPLA1 counter: LYPLA1 inhibitors, primary screen, counter-screen for PME1 inhibitor project, biochemical, fluorescence polarization, FP-Rh probe ABPP; Acyl-protein thioesterase 1 (Homo sapiens), O75608; recombinant LYPLA1; inhibition, % at 5.9 µM; 320,000 tested, 0.16% active; AID 2174, 2009;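 active = inhibition above the mean of all tested compounds plus 3 SD, set per campaign, cut at about 14% in these data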;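 also: inhibitors block serine hydrolase probe labeling of LYPLA1 so polarization falls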
proCasp3 act: activators of human procaspase-3 D3A mutant, primary screen, biochemical, absorbance, PC-3 D3A mutant, single concentration; 330,000 tested, 0.11% active; AID 463141, 2010; recombinant procaspase-3 D3A, Ac-DEVD-pNA absorbance 405 nm; Caspase-3 (Homo sapiens), P42574; activation, % at 8.5 µM;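 active = activation above the mean of all tested compounds plus 3 SD, cut at about 21% in these data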
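Assay system: Procaspase-3 D3A mutant, all three cleavage aspartates alanine. Buffer or medium: Zinc-free HEPES saline buffer with Triton X-100. Times: 1 h compound preincubation, 2 h substrate hydrolysis at 25 °C. Measured by: 405 nm absorbance of p-nitroaniline, reads at 0 and 120 min. Read-out basis: percent activation relative to control range. Replicates: singlicate.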
LYPLA1 conf: LYPLA1 inhibitors, retest, confirmation, counter-screen for PME1 inhibitor project, biochemical, fluorescence polarization, FP-Rh probe ABPP; shares compounds with LYPLA1 counter; recombinant LYPLA1; 480 tested, 69% active; inhibition, % at 5.9 µM;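 active = mean inhibition across replicates above the hit cutoff set in the primary screen, cut at about 15% in these data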;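 also: loss of FP-Rh probe labeling of LYPLA1 seen as lower polarization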
Of the large screens only hits and unclear results are named; the others gave an inactive call (follow-up assays come after a bar, where shown). Hits are enriched below; roughly 1% of the tested compounds scored in any of these assays.

Cc1ccc(S(=O)(=O)N2CCOC2CNC(=O)C(=O)NCCN(C)C)cc1 (stereo not given)	none
O=C(Nc1nccs1)c1nc[nH]c1C(=O)N1CCN(c2ccccc2)CC1	none (no result: LYPLA2 inh, LYPLA1 counter)
COc1ccc(/C=N/NC(=O)c2csc(-n3nc(C)cc3C(F)(F)F)n2)cc1	none
COc1ccc(N2Cc3ccc(C(=O)N/N=C\c4ccc(O)cc4O)cc3C2)cc1	LYPLA2 inh 30.5
COc1cc(OC)c(OC)cc1/C=C1\CC(C)C/C(=C\c2cc(OC)c(OC)cc2OC)C1=O (stereo not given)	none
CC(=O)N1CCN(C(=O)COc2ccc(N(C)S(=O)(=O)c3cccs3)cc2)CC1	LYPLA1 counter 23.8 | LYPLA1 conf inactive
Nc1ccc(OCCCc2c(N)nc(N)nc2N)cc1	PREPL inh 52.0
CC1CCc2c(sc(NC(=O)CN3CCN(C(=O)c4ccco4)CC3)c2C#N)C1 (stereo not given)	LYPLA1 counter 42.0 | LYPLA1 conf 41.8
CCN(CC)c1cccc(OC2=NS(=O)(=O)c3ccccc32)c1	LYPLA1 counter 15.2 | LYPLA1 conf inactive
Cc1ccccc1-n1c(SCC(=O)N2CCCC2)nnc1-c1ccccn1	none
CCOC(=O)c1ccc(Oc2c(C)oc3c(CN4CCN(C)CC4)c(O)ccc3c2=O)cc1	LYPLA1 counter 16.8 | LYPLA1 conf 16.6
COc1ccc(NC(=O)Nc2cccc(NC(C)=O)c2)c(OC)c1	none
N/C(=N\OS(=O)(=O)c1ccc(Br)cc1)c1ccncc1	none
S=C(NCCc1ccccn1)Nc1cc(Cl)cc(Cl)c1	none
COCCn1c(=NC(=O)c2ccc(S(=O)(=O)N3CCOCC3)cc2)sc2cc(S(N)(=O)=O)ccc21	LYPLA1 counter 17 | LYPLA1 conf 27
O=C(CCC(F)(F)F)N1CCCC(N2CCN(c3cccc(Cl)c3)CC2)C1 (stereo not given)	LYPLA2 inh 30.2
COc1ccc(-c2nnc(Nc3nc4c(OC)cccc4s3)o2)cc1	LYPLA1 counter 17.4 | LYPLA1 conf 41.4
Cc1cc2oc(=O)cc(CN3CCN(C/C=C/c4ccccc4)CC3)c2cc1O	LYPLA1 counter 20.4 | LYPLA1 conf 18.3
CC(C)c1[nH]nc2c1C(c1ccc(OC(=O)c3ccco3)cc1)C(C#N)=C(N)O2 (stereo not given)	PREPL inh 60.1
CCCCCCCCCCCCCCCC[n+]1ccc(/C=N/O)cc1	LYPLA1 counter 14.9 | LYPLA1 conf 19.6
COc1cccc(NC(=O)C(=O)N2CCOCC2)c1	none
O=C(/C=C/c1ccco1)N1CCN(S(=O)(=O)/C=C/c2ccccc2)CC1	none
O=C(Nc1ccc(Oc2cccnc2)cc1)C1CCN(Cc2cc(Cl)ccc2O)CC1	LYPLA1 counter 21 | LYPLA1 conf 18
COc1ccc(C(C(=O)NC(C)(C)C)N(C(=O)CCC(=O)Nc2cc(C)on2)c2ccccc2F)cc1 (stereo not given)	LYPLA1 counter 14.7 | LYPLA1 conf inactive
O=C(c1ccc(-c2ccccc2)c(F)c1)C1CCCN(C(=O)c2cncs2)C1 (stereo not given)	LYPLA1 counter 31.7 | LYPLA1 conf 51.6
CNC(=O)c1c(NC(=O)c2ccc(S(=O)(=O)N3CC(C)OC(C)C3)cc2)sc2c1CCN(C(C)C)C2 (stereo not given)	none
CCN(CC)S(=O)(=O)c1cccc(-c2nnc(SCc3nc4ccccc4s3)o2)c1	LYPLA1 counter 14.5 | LYPLA1 conf 21.3
N#C/C(=C(/O)CCl)c1nc2ccccc2[nH]1	PREPL inh 50.0
COc1ccc2nc(C)cc(SCC(=O)N/N=C/c3ccc(O)cc3O)c2c1	none
O=C1CCC(=O)N1CN(C(=O)c1ccco1)c1ccc(Cl)c(Cl)c1	none
NC(=O)C1=C[C@H](c2ccc(C(F)(F)F)cc2)C[C@H](OCc2ccc(CO)cc2)O1	LYPLA1 counter 29.8 | LYPLA1 conf 34.5
Cc1noc(NS(=O)(=O)c2ccc(NC(=O)c3oc4ccc(Cl)cc4c3C)cc2)c1C	LYPLA1 counter 28.2 | LYPLA1 conf 30.9
COc1ccccc1N(Cc1cc(=O)[nH]c2ccccc12)C(=O)c1cccc([N+](=O)[O-])c1	none
O=C(NCC(c1cccnc1)N1CCN(c2ccc(F)cc2)CC1)OCc1ccccc1 (stereo not given)	none
CCc1ccc2c(CN3CCN(S(=O)(=O)c4ccc5c(c4)OCCO5)CC3)cc(=O)oc2c1	none
CCN(CC(=O)Nc1ccc(NC(C)=O)cc1)C(=O)Cc1c(Cl)cccc1Cl	none
CN1C(=O)/C(=C/c2cn(CC(=O)N3CCCCC3)c3ccccc23)c2ccccc21	PREPL inh 44.6
O=C(CNc1ccc2c(c1)OCO2)N/N=C\c1ccccc1Cl	PREPL inh 50.1
CC(C)CC(=O)O/N=C1\C(=O)N(Cc2ccc(Cl)cc2)c2ccc([N+](=O)[O-])cc21	LYPLA2 inh 43.5
COC(=O)c1ccccc1NC(=O)CCCn1nc([N+](=O)[O-])cc1C	none
CC1CCN(C(=O)c2ccc(SCc3ccccc3F)c([N+](=O)[O-])c2)CC1	LYPLA2 inh 34.3
CCC1(C)Cc2ccccc2-c2nc3n(c(=O)c21)CCCCC3 (stereo not given)	none
CC(=O)Nc1ccc(NC2=CC(=O)c3ccccc3C2=O)cc1	none
COc1ccc(C(=O)Oc2cccc(Nc3ncnc4ccccc34)c2)cc1OC	LYPLA1 counter 15.7 | LYPLA1 conf 14.7
O=S(=O)(Nc1cc(Sc2cccc3cccnc23)c(O)c2ccccc12)c1ccc(F)cc1	none
CCOC(=O)c1cnc(SCC(=O)Nc2ccc(N3CCOCC3)c(Cl)c2)nc1N	LYPLA1 counter 15.9 | LYPLA1 conf 25.8
C/C(=N\NC(=O)c1cccc(Cl)c1)C1C(=O)c2ccccc2C1=O	LYPLA1 counter 24.3 | LYPLA1 conf 28.4
COc1ccc(CCN(Cc2ccccn2)C(=S)Nc2ccccc2C)cc1OC	none
CN(c1ccccc1)S(=O)(=O)c1cccc(NC(=O)CN2C(=O)NC3(CCCCC3)C2=O)c1	PREPL inh 67.8
CCc1nc2ccccc2c(C(=O)OCC(=O)NC2CCCC2)c1C	none (no result: LYPLA2 inh, LYPLA1 counter)
O=c1oc2c(O)c(O)cc3c(=O)oc4c(O)c(O)cc1c4c23	PREPL inh 54.2
